In the library only some 1.6% were active in any assay of this set; here they are far more common.
TNF necrop inh = inhibitors of TNF-alpha triggered necroptosis, primary screen, cell-based, Jurkat FADD-/-, single concentration; Jurkat FADD-/- TNF necroptosis rescue, ATP luminescence, 24 h; 0 = TNF only, 100 = no-TNF cells; activation (protection from cell death), % at 10 µM; actives 0.068% (n = 220,000);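 active = activation, meaning protection from cell death, of at least 50% relative to plate controls; inactive = activation below 50%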;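 also: necroptosis triggered by 40 ng/mL TNF-alpha added together with compound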
MDM2 E3 inh = MDM2-luciferase reporter signal enhancers, primary screen, MDM2 E3 ligase inhibitor project, cell-based, luminescence, 1536-well | E3 ubiquitin-protein ligase Mdm2 (Homo sapiens), Q00987 | cell-based MDM2 ubiquitination luciferase reporter, 2 h; 0 = plate control, 100 = twice control, blank-subtracted | signal enhancement, % at 5 µM | actives 0.11% (n = 210,000) | AID 1230, 2008;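 active = signal enhancement of 30% or more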;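 also: luminescence tracks abundance of the self-degrading MDM2-luciferase fusion protein; higher signal means inhibition of MDM2 E3 ligase activity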
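Test system: mammalian cells stably expressing self-ubiquitinating, self-degrading MDM2 E3–luciferase fusion; Amount: 2000 cells in each well; Medium: DMEM; Schedule: 4 h settle plus 2 h compound, 37 °C; Technique: SteadyLite luciferase luminescence after 15 min room-temperature reagent incubation; Benchmarks: plate control and blank wells.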
zVAD death inh = inhibitors of zVAD-triggered necroptosis, primary screen, L929 cells | L929 zVAD necroptosis rescue, ATP luminescence, 24 h; with zVAD 60 µM | actives 0.38% (n = 220,000) | AID 1377, 2008 | viability rescue, % at 10 µM;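 active = activation, scaled between plate controls, above about 75%, limit read from the data; inactive = activation under that limit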
Pf gametocyte = late stage P. falciparum gametocyte viability inhibitors, primary screen, ATP luminescence, HTS | P. falciparum stage V gametocytes, 24 h | inhibition, % at 10.9 µM | actives 0.065% (n = 150,000) | AID 743093, 2013;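 active = inhibition above the mean plus 3 SD of compounds within the control limits, set per campaign, cut at about 38% in these data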
Wee1 stabilizer = Wee1 degradation inhibitors, primary screen, cell-based, HeLa, Wee1K328M-luciferase, luminescence. HeLa Luc-Wee1K328M stability; 100% = proteasome inhibitor MG132 effect. reporter increase, % at 5 µM. actives 1.2% (n = 220,000). AID 1321, 2008;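 active = activation above the mean of all tested compounds plus 3 SD, set per screening run, cut at about 8.8% in these data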;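 also: cells exposed to compound for 20 h before luminescence read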
Target sequence (P30291 whole entry K328M): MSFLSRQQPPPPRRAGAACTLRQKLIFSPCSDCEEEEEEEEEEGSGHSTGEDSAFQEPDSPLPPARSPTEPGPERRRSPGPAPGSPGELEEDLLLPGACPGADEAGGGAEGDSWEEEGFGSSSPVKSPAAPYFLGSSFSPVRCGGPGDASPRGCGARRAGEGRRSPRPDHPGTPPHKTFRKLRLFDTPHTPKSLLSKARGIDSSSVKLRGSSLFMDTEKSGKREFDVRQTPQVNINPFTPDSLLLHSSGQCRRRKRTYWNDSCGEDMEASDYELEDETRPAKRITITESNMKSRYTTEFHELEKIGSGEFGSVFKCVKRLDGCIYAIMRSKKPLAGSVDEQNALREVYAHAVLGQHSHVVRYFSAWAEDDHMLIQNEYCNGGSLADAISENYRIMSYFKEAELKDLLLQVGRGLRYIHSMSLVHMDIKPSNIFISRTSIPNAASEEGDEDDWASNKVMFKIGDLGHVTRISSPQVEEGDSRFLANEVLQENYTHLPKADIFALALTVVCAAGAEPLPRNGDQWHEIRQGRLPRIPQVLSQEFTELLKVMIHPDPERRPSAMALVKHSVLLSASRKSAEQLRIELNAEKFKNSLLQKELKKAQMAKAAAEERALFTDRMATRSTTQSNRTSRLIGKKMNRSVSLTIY
Each line names hits and unclear results; the compound was inactive in the other large screens.

C=C(Cl)COc1ccc2c(CCCC)cc(=O)oc2c1	Wee1 stabilizer 9.3
COc1cccc(OC)c1C(=O)NNC(=O)c1cccc(COc2ccc3c(c2)CCC3)c1	MDM2 E3 inh 31.2 (no result: Pf gametocyte)
Nc1nc(COc2ccccc2)cs1	none (no result: Pf gametocyte)
COc1ccc(Nc2nc(C(=O)N3CCc4ccccc4C3)cs2)cc1	MDM2 E3 inh 33.1 (no result: Pf gametocyte)
O=C(NCc1ccccc1)c1cccc(COc2ccc3c(c2)CCC3)c1	none
C=CCc1ccc(O)c(-c2cc(CC=C)ccc2O)c1	Wee1 stabilizer 10.4 (no result: Pf gametocyte)
CCc1ccc(-c2c(C)sc(NC(C)=O)c2C(N)=O)cc1	zVAD death inh 78
O=C(CN1C(=O)/C(=C\c2cccc(F)c2)Oc2ccccc21)N1CCN(c2ccccn2)CC1	Pf gametocyte 51
Cc1cc(F)ccc1S(=O)(=O)N1CCCOC1CNC(=O)C(=O)NCc1ccco1 (centres undefined)	Wee1 stabilizer 9.1
CCc1ccc(C(=O)N/N=C/c2ccc(Cl)cc2Cl)nc1	none (no result: Pf gametocyte)
COc1ccccc1C(=O)O/N=C(\N)c1ccccn1	Wee1 stabilizer 9.1
NC(=O)C1CCCN(Cc2ccc(Cl)cc2)C1 (centres undefined)	none (no result: Pf gametocyte)
CCOC(=O)N1CCN(C2OC(=O)c3ccccc32)CC1 (centres undefined)	Wee1 stabilizer 9.7 (no result: Pf gametocyte)
CC(=O)NC(C)CCc1ccccc1 (centres undefined)	none
CC1(C)CC2CC(C)(CN2C(=O)COC(=O)CNC(=O)c2ccc(Cl)c(Cl)c2)C1 (centres undefined)	Wee1 stabilizer 10.6
Cc1ccc(S(=O)(=O)N(C)C)cc1NC(=O)COC(=O)Cc1ccc(Br)cc1	none
CCOCCCNC(=O)C(NC(=O)c1ccc(NC(C)=O)cc1)c1ccc(Cl)cc1 (centres undefined)	none (no result: zVAD death inh)
CC(Sc1nc2nn(-c3ccccc3)c(=O)c-2c2n1CCCCC2)C(N)=O (centres undefined)	none
O=C(N/N=C/c1ccc(Br)s1)c1ccc([N+](=O)[O-])cc1	Wee1 stabilizer 9.0
Cc1cccc(CCNC(=O)CCCOc2cc(=O)n(C)c3ccccc23)c1	none
O=C1OC(N2CCN(C(=O)c3ccco3)CC2)c2ccccc21 (centres undefined)	none
Cc1ccc(NC(=O)COc2ncnc3ccccc23)cc1S(=O)(=O)N1CCOCC1	none
CCc1ccc(NC(=O)CCN2C(=O)c3cccnc3C2=O)cc1	none
COc1ccccc1CNc1cc(C)ccc1C	Wee1 stabilizer 9.5
CSc1nsc(/C=C/Nc2ccc(F)cc2)c1C#N	MDM2 E3 inh 35.1
COc1ccc(NC(=O)/C(C#N)=C\c2ccc(OCc3ccc(C(=O)O)cc3)c(OC)c2)cc1	MDM2 E3 inh 30.1
Cc1ccc(NC(=O)C(=O)c2c(-c3ccccc3)cc3ccccn23)cc1S(=O)(=O)N1CCOCC1	none
O=C(Nc1cccc(-c2cnc3ccccc3n2)c1)c1ccco1	none (no result: Pf gametocyte)
O=C(CSc1ccc(Cl)cc1)NC1CCCC1	none
CCOC(=O)C1C(c2ccccc2)N(C)OC1(O)C(F)(F)F (centres undefined)	MDM2 E3 inh 35.0
C/C(CS(=O)(=O)c1ccccc1)=N\O	none (no result: Pf gametocyte)
CCNC(=S)NNC(=O)CC(C)C	none
Cc1sc(NC(=O)CCC(=O)O)c(C(N)=O)c1-c1ccccc1	none
COc1ccccc1CNC(=S)Nc1cc(C)ccc1C	none (no result: Pf gametocyte)
CCCCn1c(SCC(=O)/C(C#N)=C(\C)N)nc2ccccc2c1=O	none
O=c1oc2ccccc2c(Nc2ccc3ncccc3c2)c1[N+](=O)[O-]	none (no result: MDM2 E3 inh)
O=C1CSC(=S)N1/N=C/c1cccnc1	none
C=CCNc1nc(Cl)nc(Nc2ccc(OC)cc2)n1	none (no result: Pf gametocyte)
Cc1c(C(=O)N/N=C/c2ccc(O)c(Br)c2)sc(N)c1C#N	zVAD death inh 76.4
CCOC(=O)C1CCN(CC(=O)c2c(C)[nH]c3cc(C)ccc23)CC1	Wee1 stabilizer 10.2
O=C(N/N=C/c1ccc(Br)s1)c1ccccc1[N+](=O)[O-]	none (no result: Pf gametocyte)
O=c1c2sc(-c3ccccc3)cc2nc2n1CCC2	none (no result: Pf gametocyte)
Cc1ccc(/C=C/C(=O)NC2CCS(=O)(=O)C2)cc1 (centres undefined)	none
COc1ccc(CCNC(=O)COC(=O)CCC(=O)c2ccc(F)cc2)cc1	Wee1 stabilizer 10.7
Cc1ccc(CSc2nc3ccccc3cc2C=O)cc1	Wee1 stabilizer 10.3
CCOC(=O)C1(CCCc2ccccc2)CCN(C(=O)CCC2=NNC(=O)CC2)CC1	Wee1 stabilizer 11
Cc1nnc(Cl)c2nn(-c3ccccc3F)c(C)c12	none
O=C(Oc1ccc(-c2cnc3ccccc3n2)cc1)c1ccco1	zVAD death inh 78.8
Cc1ccc(C(=O)COC(=O)c2ccc(O)cc2)cc1	Wee1 stabilizer 10.4
N/C(Cc1ccc([N+](=O)[O-])cc1)=N\OC(=O)CC1CCCCC1	Pf gametocyte 59.1
COc1ccc(C)cc1C1=Nc2ccccc2C1(C)C	MDM2 E3 inh 30.4
CCCCNC(=S)N/N=C/c1ccc(OCC(=O)Nc2c(C)cc(C)cc2C)c(OC)c1	none
Cc1cc(C)nc(NC(=O)/C=C/c2ccc3c(c2)OCO3)c1	Wee1 stabilizer 8.9
O=C(N/N=C/c1cc(Br)cs1)c1ccc2c(c1)OCCO2	none
CC(C)n1cnc2c(N(C)c3ccccc3)nc(N(CCN(C)C)Cc3ccccc3)nc21	MDM2 E3 inh 35.1 (no result: Wee1 stabilizer)
CN(C)c1oc(-c2ccccc2Cl)nc1C#N	MDM2 E3 inh 32
O=C1c2ccccc2-c2nnc(-c3ccc(F)cc3)cc21	Wee1 stabilizer 9.8 (no result: Pf gametocyte)
COc1c(F)c(F)c(C(=O)Nc2ccc(-c3nc4ccccc4[nH]3)cc2)c(F)c1F	Wee1 stabilizer 10.0
COc1ccc(CCN(C)CCCN2CC(c3ccccc3)CC2=O)cc1OC (centres undefined)	Pf gametocyte 42.1
c1ccc(CSc2ncccn2)cc1	none (no result: Pf gametocyte)
COc1cccc(C(=O)N=c2sc3c(C)ccc(OC)c3n2C)c1	none (no result: TNF necrop inh, zVAD death inh, Pf gametocyte, Wee1 stabilizer)
COC(=O)c1ccccc1NC(=O)CSc1nnc(COc2cccc(OC)c2)n1C	none (no result: Pf gametocyte)
COc1ccccc1-c1cc(SC)c(C#N)c(=O)o1	MDM2 E3 inh 35.9 (no result: Pf gametocyte)
CCOC(=O)C1(CCCc2ccccc2)CCN(C(=O)Cc2nonc2C)CC1	none
COc1ccccc1CNC(=O)c1ccncc1	none (no result: TNF necrop inh, MDM2 E3 inh, zVAD death inh, Wee1 stabilizer)
CCc1ccc(C2NC(=S)NC3=C2C(=O)N(c2ccccc2OC)C(c2ccc(CC)cc2)N3)cc1 (centres undefined)	none
